Activity calls are given as the source filed them. The rule behind the calls is not given here.
Experiments:
Mus musculus [1] = assay: Toxicity in Swiss mouse assessed as change in motor coordination by measuring number of falls from the rotating rod at 10 mg/kg, ip administered 30 mins prior to testing measured for 2 mins by rotarod test relative to control; assay type: organism-based; details: in vivo
Summary of the method: (§1)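 The same mice used for marble burying were placed on a rotarod at 4 r.p.m. for 2 min. No fall was scored success, one fall partial, and two falls failure.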

[2] = Drug uptake in Sprague-Dawley rat brain at 10 mg/kg, po measured after 60 mins by LC-MS/MS analysis; assay type: ADME, organism-based; details: read-out: Drug uptake
Summary of the method: (§2)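 Sprague-Dawley rats (n = 3 per time point) were given 10 mg/kg p.o. Total plasma concentrations were taken at 15, 30, 60 and 120 min. Brain levels of the dosed ligand and of the carboxylic acid metabolite were taken at 60 or 120 min.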

Mus musculus [3] = assay: Anxiolytic-like activity in Swiss Webster mouse marble burying model of anxiety assessed as suppression of marble burying activity at 30 mg/kg, ip administered 30 mins prior to test relative to vehicle-control; assay type: functional, organism-based
Summary of the method: (§3)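 Male NIH Swiss Webster mice (n = 10) received vehicle or compound at 10 or 30 mg/kg i.p. 30 min before marble burying testing. Sedation-like behaviour was noted by observation. Analysis was ANOVA with Dunnett's test vs vehicle.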

Mus musculus [4] = assay: Toxicity in Swiss mouse assessed as change in motor coordination by measuring number of falls from the rotating rod at 30 mg/kg, ip administered 30 mins prior to testing measured for 2 mins by rotarod test relative to control; assay type: organism-based; details: in vivo; summary of the method: as §1
Mus musculus [5] = assay: Anxiolytic-like activity in Swiss Webster mouse marble burying model of anxiety assessed as suppression of marble burying activity at 10 mg/kg, ip administered 30 mins prior to test relative to vehicle-control; assay type: functional, organism-based; summary of the method: as §3
[6] = target: T1, GABA-A receptor; alpha-1/beta-3/gamma-2 (Homo sapiens, UniProt P14867+P18507+P28472); assay: Binding affinity to human GABAA alpha1beta3gamma2 receptor expressed in HEK293 cells assessed as GABA-induced membrane potential change preincubated for 3 mins followed by addition of GABA measured after 3 mins by FLIPR assay; assay type: cell-based
T1 sequence (P14867 whole entry): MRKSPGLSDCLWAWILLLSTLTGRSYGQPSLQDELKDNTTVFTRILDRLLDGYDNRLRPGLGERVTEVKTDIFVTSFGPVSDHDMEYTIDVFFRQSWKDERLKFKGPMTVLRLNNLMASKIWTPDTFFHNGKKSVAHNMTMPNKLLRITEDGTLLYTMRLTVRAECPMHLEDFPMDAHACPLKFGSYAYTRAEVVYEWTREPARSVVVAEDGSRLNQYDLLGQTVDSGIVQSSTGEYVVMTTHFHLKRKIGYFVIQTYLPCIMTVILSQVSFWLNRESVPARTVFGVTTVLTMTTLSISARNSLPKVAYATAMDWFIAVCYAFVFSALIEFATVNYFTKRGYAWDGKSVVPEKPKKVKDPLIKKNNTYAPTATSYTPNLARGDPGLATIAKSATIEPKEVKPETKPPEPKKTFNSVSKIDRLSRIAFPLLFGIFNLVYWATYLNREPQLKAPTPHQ
T1 sequence (P18507 whole entry): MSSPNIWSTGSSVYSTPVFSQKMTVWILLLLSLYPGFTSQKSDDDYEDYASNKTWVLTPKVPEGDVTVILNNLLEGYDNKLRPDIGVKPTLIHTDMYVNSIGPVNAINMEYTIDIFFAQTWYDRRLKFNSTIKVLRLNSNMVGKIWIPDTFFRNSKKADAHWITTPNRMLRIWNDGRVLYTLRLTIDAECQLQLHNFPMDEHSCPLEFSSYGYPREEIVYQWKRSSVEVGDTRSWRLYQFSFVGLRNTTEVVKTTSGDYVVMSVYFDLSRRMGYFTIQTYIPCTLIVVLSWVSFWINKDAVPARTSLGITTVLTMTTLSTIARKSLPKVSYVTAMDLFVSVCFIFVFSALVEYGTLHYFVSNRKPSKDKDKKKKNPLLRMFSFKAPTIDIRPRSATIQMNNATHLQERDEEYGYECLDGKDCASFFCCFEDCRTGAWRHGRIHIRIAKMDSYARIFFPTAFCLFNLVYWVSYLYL
T1 sequence (P28472 whole entry): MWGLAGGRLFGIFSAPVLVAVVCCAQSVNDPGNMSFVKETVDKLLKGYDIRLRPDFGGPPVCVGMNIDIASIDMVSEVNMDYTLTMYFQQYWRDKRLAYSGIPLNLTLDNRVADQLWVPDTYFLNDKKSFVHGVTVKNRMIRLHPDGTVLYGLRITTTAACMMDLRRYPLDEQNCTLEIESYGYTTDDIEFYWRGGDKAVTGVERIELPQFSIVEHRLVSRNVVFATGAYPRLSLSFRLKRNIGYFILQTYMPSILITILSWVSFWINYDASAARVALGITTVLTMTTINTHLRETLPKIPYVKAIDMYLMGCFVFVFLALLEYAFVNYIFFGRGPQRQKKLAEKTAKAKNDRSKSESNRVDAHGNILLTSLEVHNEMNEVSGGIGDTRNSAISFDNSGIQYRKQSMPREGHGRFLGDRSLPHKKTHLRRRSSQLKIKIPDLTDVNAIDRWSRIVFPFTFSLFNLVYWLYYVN
Summary of the method: (§4)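 Stably transfected HEK293T cells expressing α1β3γ2 (n = 2) or α3β3γ2 (n = 1) GABAARs. Membrane potential was read as fluorescence changes on a FLIPR Tetra, and EC50 was derived.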

[7] = target: T2, GABA-A receptor; alpha-3/beta-3/gamma-2 (Homo sapiens, UniProt P18507+P28472+P34903); assay: Binding affinity to human GABAA alpha3beta3gamma2 receptor expressed in HEK293 cells assessed as GABA-induced membrane potential change preincubated for 3 mins followed by addition of GABA measured after 3 mins by FLIPR assay; assay type: cell-based; summary of the method: as §4
T2 sequence (P18507 whole entry): T1 sequence (P18507 whole entry)
T2 sequence (P28472 whole entry): T1 sequence (P28472 whole entry)
T2 sequence (P34903 whole entry): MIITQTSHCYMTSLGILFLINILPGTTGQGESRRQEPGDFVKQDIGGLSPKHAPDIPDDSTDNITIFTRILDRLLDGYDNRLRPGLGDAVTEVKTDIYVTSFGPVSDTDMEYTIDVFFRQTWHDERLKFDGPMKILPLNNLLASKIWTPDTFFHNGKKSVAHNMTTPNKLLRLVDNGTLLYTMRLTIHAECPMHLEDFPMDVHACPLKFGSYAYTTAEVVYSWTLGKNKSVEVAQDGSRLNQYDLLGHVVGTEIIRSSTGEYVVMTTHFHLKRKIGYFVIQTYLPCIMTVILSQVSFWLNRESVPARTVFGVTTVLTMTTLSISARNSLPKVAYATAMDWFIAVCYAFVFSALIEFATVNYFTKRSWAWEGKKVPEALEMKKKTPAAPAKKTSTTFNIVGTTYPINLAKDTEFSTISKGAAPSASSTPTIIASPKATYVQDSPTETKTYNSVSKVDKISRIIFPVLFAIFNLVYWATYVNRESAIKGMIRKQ

[8] = Cytotoxicity against HEK293T cells assessed as viable cells measured after 18 hrs by CellTiter-Glo assay; assay type: cell-based, HEK-293T; details: human, read-out: LD50
Summary of the method: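 HEK293T cells were exposed to compound for 18 h (n = 4). Viable cells were quantified with CellTiter-Glo, and LD50 was derived.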

Liver [9] = assay: Metabolic stability in rat liver microsomes assessed as compound remaining at 4 uM measured after 30 mins in presence of NADPH by LC-MS/MS analysis; assay type: ADME, microsome; details: 0.5 h
Summary of the method: (§5)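 Human, mouse or rat liver microsomes were incubated with compound at 4 μM final for 30 min at 37 °C (n = 1). Percent of parent remaining was quantified by LC-MS/MS.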

[10] = Total plasma concentration in Sprague-Dawley rat at 10 mg/kg, po measured after 60 mins by LC-MS/MS analysis; assay type: ADME, organism-based; summary of the method: as §2
Mus musculus [11] = assay: Toxicity in Swiss Webster mouse assessed as sedation-like behavior at 30 mg/kg, ip measured after 30 mins; assay type: organism-based; details: in vivo, 0.5 h; summary of the method: as §3
Liver [12] = assay: Metabolic stability in human liver microsomes assessed as compound remaining at 4 uM measured after 30 mins in presence of NADPH by LC-MS/MS analysis; assay type: ADME, microsome; details: 0.5 h; summary of the method: as §5
Liver [13] = assay: Metabolic stability in mouse liver microsomes assessed as compound remaining at 4 uM measured after 30 mins in presence of NADPH by LC-MS/MS analysis; assay type: ADME, microsome; details: 0.5 h; summary of the method: as §5

In the case of `C#Cc1ccc2c(c1)C(c1ccccn1)=NCc1c(-c3nc(CC)no3)ncn1-2`, the Activity (Mus musculus [1]) is reported as “Toxic”, the concentration at 1 h [2] is reported as 3090 nM and the Activity (Mus musculus [3]) is reported as “Active”. For the same compound, the Activity (Mus musculus [4]) was “Toxic”, the Activity (Mus musculus [5]) was “Active” and the EC50 [6] was > 20 µM. For the same compound, the EC50 [7] was 3.02 µM, the CC50 at 18 h [8] was > 100 µM and the Stability (Liver [9]) was 97%. For the same compound, the concentration at 1 h [10] was 1720 nM, the Activity (Mus musculus [11]) was “Toxic” and the Stability (Liver [12]) was 91%. It also gave a Stability (Liver [13]) of 92%.
